# Screening results as filed in PubChem BioAssay.
# MT1-MMP act inh: MT1-MMP (human) activation inhibition; 0.061% of 360,000 active; HT1080 RFP-PRO-GFP cells, GFP/RFP ratio fluorescence, overnight; percent of plate control window, DMSO zero; GFP/RFP ratio change, % at 20 µM; P50281;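 active = GFP/RFP ratio change of at least 30% with cell ATP level not reduced by more than half and red fluorescence within 50% of control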
#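 Assay system: HT1080 RFP-PRO-GFP cells. Benchmarks: DMSO vehicle wells and RFP-L50D-GFP reporter cell wells. Times: overnight cell settling, then overnight compound exposure, 37 °C, 5% CO2. Compound: 20 µM single dose, 1% DMSO. Read-out basis: GFP/RFP fluorescence ratio.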
# DAGLB inhibitor: diacylglycerol lipase beta (human) inhibition; 0.059% of 340,000 active; HEK293T DAGLB membrane lysate, EnzChek fluorogenic substrate; inhibition, % at 5.17 µM; Q8NCG7; in the data active = inhibition above about 34%;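 also: 0% = enzyme with vehicle and 100% = wells lacking enzyme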
# core dimer inh: HCV core protein dimerization inhibition | AID 1899 | TR-FRET GST/Flag-core106 dimerization, 1536-well | 0.33% of 300,000 active | inhibition, % at 5 µM;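 active = inhibition above the mean of all tested compounds plus 3 SD, set per screening campaign, cut at about 45% in these data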
#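 Test system: GST/Flag-tagged HCV core106 proteins; Medium: KF-containing HEPES buffer, pH 7.45, DTT, CHAPS, BSA; Times: compound-protein-antibody incubation 4 h at 22.5 °C; Detection: TR-FRET 671 and 617 nm emission; Benchmarks: wells lacking GST-core106 and wells with excess unlabelled core106.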
# Vif inh: HIV Vif inhibition. HEK293T cells, Vif self-association by quenched fluorescence, imaging, 24 h. inhibition, % at 7.49 µM. 0.35% of 340,000 active. AID 602346; in the data active = inhibition above about 50%, passing the limit was not always enough
# NR2E3 ag-1: agonists of human NR2E3 nuclear receptor | CHO-S Gal4-NCOR/VP16-NR2E3 two-hybrid, luciferase | AID 602229 | inhibition of corepressor binding, % at 3.98 µM | Q9Y5X4 | 0.35% of 360,000 active;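 active = inhibition above the mean of all tested compounds plus 3 SD, cut at about 70% in these data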;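 also: 0% = DMSO with NR2E3 transfected cells and 100% = cells lacking NR2E3 construct; higher means lower luciferase signal from less NR2E3 corepressor binding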
# Target sequence (Q9Y5X4 whole entry, looked up, the tested form may be a part): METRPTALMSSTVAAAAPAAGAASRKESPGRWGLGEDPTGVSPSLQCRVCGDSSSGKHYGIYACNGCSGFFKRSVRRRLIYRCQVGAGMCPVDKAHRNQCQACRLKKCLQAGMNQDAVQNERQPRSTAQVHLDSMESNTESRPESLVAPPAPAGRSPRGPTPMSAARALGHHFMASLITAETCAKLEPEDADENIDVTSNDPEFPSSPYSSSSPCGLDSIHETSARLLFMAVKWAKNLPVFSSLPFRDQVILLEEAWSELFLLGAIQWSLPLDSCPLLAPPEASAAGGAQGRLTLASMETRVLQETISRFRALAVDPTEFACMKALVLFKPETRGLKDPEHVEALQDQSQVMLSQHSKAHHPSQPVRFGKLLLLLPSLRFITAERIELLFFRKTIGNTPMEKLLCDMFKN
# NR2E3 ag-2: activates human photoreceptor nuclear receptor NR2E3 | Q9Y5X4 | GST-NR2E3/biotin-RetCOR TR-FRET, 1536-well | inhibition of corepressor binding, % at 4.78 µM | 0.12% of 320,000 active;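 active = percent inhibition above the cutoff of mean plus 3 SD of all tested compounds, set per screening campaign, cut at about 20% in these data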;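 also: 0% = DMSO wells and 100% = biotin wells as full block of FRET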
#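 System: GST-tagged NR2E3 plus biotinylated RetCOR corepressor; Buffer or medium: pH 7.5 Tris-based buffer; Probe or stimulus: RetCOR corepressor, biotinylated, 7 nM; Doses: compound at 4.8 µM, single dose; Schedule: 5 h incubation at 4 °C; Technique: time-resolved FRET; Evaluation: percent inhibition of TR-FRET ratio; Replication: one well per compound, singlicate testing.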
# The depositor's hits bear a star; . = no result given; + = active, no number. In the library only some 1.1% were active in any assay of this set; here they are far more common.
SMILES,MT1-MMP act inh,DAGLB inhibitor,core dimer inh,Vif inh,NR2E3 ag-1,NR2E3 ag-2
O=C(NC(=S)Nc1ccc(NC(=O)c2ccccc2)cc1)c1ccc(F)cc1,7.5,-0.1,8.9,50.5*,-21.0,4.2
COc1cc2[nH]c(=O)n(CCCC(=O)NC3CCCCC3)c(=O)c2cc1OC,1.2,0.3,9.2,55.2*,-21.8,1.4
Cc1cccc(OCCC(=O)Nc2ccc(Cl)cc2F)c1,-1.0,-5.1,1.2,-0.3,-1.3,2.1
C[C@H](CO)N1C[C@H](C)[C@@H](CN(C)S(C)(=O)=O)OCc2cnnn2CCCC1=O,3.7,-1.0,.,0.6,-32.5,.
CCOC(=O)C1CCCN(CC(=O)Nc2c(C(=O)OC)[nH]c3ccc(Cl)cc23)C1 (stereo unspecified),-4.6,-0.1,6.0,61.4*,-14.9,1.7
CCCCCc1ccc(-c2cn(CN3C(=O)c4ccccc4C3=O)nn2)cc1,-0.3,-6.8,-8.9,65.4*,15.2,0.6
N[C@@H](C(=O)N[C@@H]1C(=O)N2C(C(=O)O)=C(Cl)CS[C@H]12)c1ccccc1,-5.6,1.6,1.9,-11.1,-34.8,-1.4
CCOc1ccccc1-n1nnnc1SCC(=O)NC(=O)NCc1ccco1,-1.9,1.0,57.0*,8.3,-14.8,-4.4
Cc1oc(-c2ccc(Cl)cc2)nc1CN1CCC(C(=O)NCc2cccnc2)CC1,3.6,-1.3,-1.5,86.6*,18.1,0.8
Cc1cccc(C)c1OCc1cc(C(=O)NC2CCC2)no1,-4.4,-1.4,-0.3,8.7,-35.5,-1.5
COc1ccc(CC(=O)Nc2cc(S(=O)(=O)N3CCCCC3)ccc2OC(C)C)cc1OC,-0.8,-2.3,.,-8.7,-2.4,.
Cc1ccc(S(=O)(=O)N2CC3C(=O)C[C@@H](c4ccccc4)N(S(=O)(=O)c4cccc(Cl)c4)C3CC2c2ccccc2)cc1 (stereo partly specified),-5.7,.,.,.,.,.
Cc1nn(-c2ccccc2)c(C)c1/C=N/NC(=O)CSc1nc2ccccc2c(=O)n1-c1ccc(Br)cc1,-14.8,1.0,58.9*,.,7.2,-2.1
O=C1CN(C(=O)CSc2nnnn2C2CC2)c2ccccc2N1,-3.6,1.7,.,14.4,3.8,5.1
C/C(=N\NC(=O)c1ccoc1C)c1ccc(Br)s1,1.7,-0.5,-9.1,-2.8,-68.3,-1.6
CC(=O)Nc1ccc(S(=O)(=O)NCCC(=O)Nc2ccc(C)c(Cl)c2)cc1,1.5,-2.0,-3.6,7.3,11.4,0.0
O=C(CCNC(=O)c1ccco1)Nc1ccc(OC(F)(F)F)cc1,-2.5,-3.8,-5.9,110.5*,-14.8,-1.5
COCCN1C(=O)CCC1(C)C(=O)NC1CCCCC1 (stereo unspecified),4.2,.,.,.,-4.5,.
Cc1ccccc1Oc1nc2c(C)cccn2c(=O)c1/C=C(\C#N)C(=O)Nc1c(C)n(C)n(-c2ccccc2)c1=O,-10.0,6.2,22.1,124.1*,-3.7,1.3
CCOC(=O)N1CCC(NC(=O)c2cccc3c2C(=O)N(c2ccc(OC)cc2)C3)CC1,-0.7,-3.0,59.4*,-1.9,-41.4,1.9
O=C(Cn1cnc([N+](=O)[O-])c1)Nc1ccc(Cl)cc1Cl,-1.8,-2.1,.,64.4*,2.4,.
CCC(C(=O)NCCc1ccccc1OC)n1nc(C)c2c(C)n(-c3ccccc3)nc2c1=O (stereo unspecified),2.2,1.1,5.9,-4.2,22.9,0.8
Cc1ccn2c(NC(=O)c3ccccc3)c(-c3ccccc3)nc2c1,4.9,1.0,0.9,-2.7,-8.3,-1.0
Cc1nc2ccc(S(=O)(=O)Nc3ccc(-c4nc5cccnc5s4)cc3)cc2s1,4.2,-1.3,-0.2,19.0,-7.7,7.5
CN1CCN(CCCNCc2cn(CCC#N)c3ccccc23)CC1,6.7,-1.7,18.4,-1.9,13.0,-2.4
SMILES,MT1-MMP act inh,DAGLB inhibitor,core dimer inh,Vif inh,NR2E3 ag-1,NR2E3 ag-2
CCOc1ccc(C2/C(=C(\O)c3cccc(OC)c3)C(=O)C(=O)N2c2ccccn2)cc1OC (stereo unspecified),-3.9,0.9,-3.5,-0.6,-12.5,0.9
Cc1cc(C)cc(NC(=O)COC(=O)COc2ccc(N(C)S(=O)(=O)c3cccs3)cc2)c1,2.3,-4.1,.,50.1*,-7.9,.
CC(=O)Oc1cc(C(=O)OCC(=O)NC23CC4CC(CC(C4)C2)C3)cc(OC(C)=O)c1OC(C)=O,0.6,12.6,.,67.2*,-19.4,.
COc1ccc(S(=O)(=O)N2CCN(C(=O)CCNC(=O)c3ccccc3Cl)CC2)cc1,-2.2,-2.6,.,-4.9,-19.1,-0.2
CCCCn1c(O)c(N=Nc2ccccc2O)c2ccccc21,-76.5,3.5,.,144.5*,-7.9,2.4
Oc1ccc(-c2nc(-c3ccc(O)c(O)c3)cs2)cc1,12.8,1.2,-1.0,64.4*,-3.5,1.0
O=S(=O)(NCc1cn2ccsc2n1)c1ccc(Oc2ccccc2)cc1,-8.8,1.8,5.2,1.8,88.5*,-1.5
O=C(O)C(Cc1c[nH]c2ccccc12)N1C(=O)C2C3c4ccccc4C(c4ccccc43)[C@@H]2C1=O (stereo partly specified),6.3,7.9,7.1,-0.3,-13.2,-2.1
COc1ccc(-n2nc(C(=O)NCC(=O)NCCN(C)C)c3ccccc3c2=O)c(OC)c1,0.1,-1.2,8.5,0.1,-15.0,1.6
Cc1cc(C(=O)COC(=O)c2ccc(NC(=O)CC#N)cc2)c(C)n1CCc1ccc(F)cc1,-6.4,-4.2,.,-13.0,-37.4,-2.0
CCCCOc1ccc(N2C(=O)C(C)CNC2=S)cc1 (stereo unspecified),0.2,-6.9,.,4.8,14.1,.
CCSc1nnc(NC(=O)C2Cc3ccccc3CN2S(=O)(=O)CC)s1 (stereo unspecified),-1.3,1.6,49.0*,-1.1,-6.3,-0.6
CC(=O)c1ccc(NC(=O)CN2C(=O)NC3(CCc4ccccc43)C2=O)cc1 (stereo unspecified),8.4,-2.4,.,-5.2,14.5,.
CCOc1ccc(S(=O)(=O)Nc2ccc(C(=O)N3CCCC3)cc2)cc1,3.0,-0.6,-4.3,-6.1,17.1,5.0
OCCNc1ncnc2c1ncn2[C@H]1CN(Cc2ccc(-c3ccccc3)cc2)C[C@@H](CO)O1,-1.5,.,.,-14.3,11.1,.
CCNc1ccccc(C(=O)/C=C/c2ccc3c(c2)OCO3)c1=O,-6.8,9.8,50.2*,2.0,-22.2,4.9
COc1ccc(S(=O)(=O)NCC(=O)N(CC(=O)NCC2CCCO2)Cc2ccccc2)cc1 (stereo unspecified),-2.0,0.2,-0.1,70.8*,-23.4,0.5
Cc1ccsc1C(=O)NNC(=O)c1ccncc1,0.0,0.1,.,.,-8.9,.
Cc1ccc(-c2csc(N3N=C(c4ccccc4)/C(=C\c4ccc(N(C)C)cc4)C3=O)n2)cc1,.,.,46.4*,.,.,2.4
Cc1ccc(NC(=O)Cn2c(O)c(N=NC(=O)c3cc4ccccc4cc3O)c3ccccc32)cc1,10.4,6.2,43.8,3.7,-3.9,2.8
COc1ccc(-c2nnc(SCC(=O)N3CCCc4ccccc43)o2)cc1OC,8.5,-4.9,-0.5,61.2*,9.0,-2.0
CC1CC1C(=O)Nc1nc(-c2cccs2)c(-c2cccs2)s1 (stereo unspecified),-14.8,0.1,50.5*,-0.8,-21.3,2.1
